Experimental data published in ChEMBL document CHEMBL4346701, “Synthesis and biological evaluation of tryptophan-derived rhodanine derivatives as PTP1B inhibitors and anti-bacterial agents” (Eur J Med Chem, 2019).
pIC50: −log10 of the molar value. Converted amounts (≈) assume the structure as drawn.

What was measured:
Staphylococcus aureus [1] = test: Potency index, ratio of MIC of norfloxacin to MIC of compound for antibacterial activity against Methicillin-resistant Staphylococcus aureus CCARM 3506 assessed as reduction in bacterial cell growth incubated for 24 hrs by ELISA; format: functional
Staphylococcus aureus [2] = test: Antibacterial activity against Methicillin-resistant Staphylococcus aureus CCARM 3506 assessed as reduction in bacterial cell growth incubated for 24 hrs by ELISA; format: functional; details: CCARM 3506, 24 h
In short: (§1)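 MICs determined by serial dilution in 96-well microtiter plates. The strain panel included Gram-positive S. aureus strains and multidrug-resistant clinical isolates. Gatifloxacin, moxifloxacin, norfloxacin and oxacillin served as antibacterial positive controls.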

Pseudomonas aeruginosa = test: Antibacterial activity against Pseudomonas aeruginosa 2742 assessed as reduction in bacterial cell growth incubated for 24 hrs by ELISA; format: functional; details: Pseudomonas aeruginosa, 2742, 24 h
In short: (§2)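 MIC determined by serial dilution in 96-well microtiter plates. Strains used were E. coli 1924 and P. aeruginosa 2742 (Gram-negative), S. mutans 3289 (Gram-positive) and the fungus C. albicans 7535. Gatifloxacin, moxifloxacin, norfloxacin and oxacillin served as antibacterial reference agents, and fluconazole as the antifungal reference.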

Staphylococcus aureus [3] = test: Antibacterial activity against Staphylococcus aureus KCTC503 assessed as reduction in bacterial cell growth incubated for 24 hrs by ELISA; format: functional; details: KCTC503, 24 h; in short: as §1
Candida albicans = test: Antifungal activity against Candida albicans 7535 assessed as reduction in bacterial cell growth incubated for 24 hrs by ELISA; format: functional; details: Candida albicans, 7535, 24 h; in short: as §2
Staphylococcus aureus [4] = test: Antibacterial activity against Methicillin-resistant Staphylococcus aureus CCARM 3167 assessed as reduction in bacterial cell growth incubated for 24 hrs by ELISA; format: functional; details: CCARM 3167, 24 h; in short: as §1
Staphylococcus aureus [5] = test: Potency index, ratio of MIC of norfloxacin to MIC of compound for antibacterial activity against Methicillin-resistant Staphylococcus aureus CCARM 3167 assessed as reduction in bacterial cell growth incubated for 24 hrs by ELISA; format: functional
Staphylococcus aureus [6] = test: Antibacterial activity against Quinolone-resistant Staphylococcus aureus CCARM 3505 assessed as reduction in bacterial cell growth incubated for 24 hrs by ELISA; format: functional; details: CCARM 3505, 24 h; in short: as §1
Staphylococcus aureus [7] = test: Potency index, ratio of MIC of oxacillin to MIC of compound for antibacterial activity against Methicillin-resistant Staphylococcus aureus CCARM 3167 assessed as reduction in bacterial cell growth incubated for 24 hrs by ELISA; format: functional
Streptococcus mutans = test: Antibacterial activity against Streptococcus mutans KCTC3289 assessed as reduction in bacterial cell growth incubated for 24 hrs by ELISA; format: functional; details: KCTC3289, 24 h; in short: as §2
Staphylococcus aureus [8] = test: Antibacterial activity against Staphylococcus aureus RN4220 assessed as reduction in bacterial cell growth incubated for 24 hrs by ELISA; format: functional; details: RN4220, 24 h; in short: as §1
Staphylococcus aureus [9] = test: Potency index, ratio of MIC of oxacillin to MIC of compound for antibacterial activity against Methicillin-resistant Staphylococcus aureus CCARM 3506 assessed as reduction in bacterial cell growth incubated for 24 hrs by ELISA; format: functional
Escherichia coli [10] = test: Antibacterial activity against Escherichia coli 1924 assessed as reduction in bacterial cell growth incubated for 24 hrs by ELISA; format: functional; details: Escherichia coli, 1924, 24 h; in short: as §2
Staphylococcus aureus [11] = test: Antibacterial activity against Quinolone-resistant Staphylococcus aureus CCARM 3519 assessed as reduction in bacterial cell growth incubated for 24 hrs by ELISA; format: functional; details: CCARM 3519, 24 h; in short: as §1
Staphylococcus aureus [12] = test: Antibacterial activity against Staphylococcus aureus KCTC209 assessed as reduction in bacterial cell growth incubated for 24 hrs by ELISA; format: functional; details: KCTC209, 24 h; in short: as §1
[13] = target: T1, Tyrosine-protein phosphatase non-receptor type 1 (Homo sapiens, UniProt P18031); test: Inhibition of human recombinant GST-tagged PTP1B expressed in Escherichia coli BL21 (DE3) using pNPP as substrate measured for 2 mins by colorimetric analysis
T1 sequence (P18031 whole entry): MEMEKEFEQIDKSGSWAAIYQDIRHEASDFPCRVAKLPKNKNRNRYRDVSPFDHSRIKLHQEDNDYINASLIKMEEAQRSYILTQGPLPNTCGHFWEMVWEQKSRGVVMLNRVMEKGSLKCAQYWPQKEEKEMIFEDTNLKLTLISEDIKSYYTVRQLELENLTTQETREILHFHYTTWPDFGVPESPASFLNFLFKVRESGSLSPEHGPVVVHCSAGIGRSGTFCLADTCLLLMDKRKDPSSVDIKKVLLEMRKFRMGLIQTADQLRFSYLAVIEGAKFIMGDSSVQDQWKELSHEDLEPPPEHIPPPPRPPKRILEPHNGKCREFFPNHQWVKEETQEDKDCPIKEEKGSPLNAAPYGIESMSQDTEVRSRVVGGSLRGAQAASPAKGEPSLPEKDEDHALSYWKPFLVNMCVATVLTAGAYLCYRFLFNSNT

Staphylococcus aureus [14] = test: Potency index, ratio of MIC of gatifloxacin to MIC of compound for antibacterial activity against Staphylococcus aureus KCTC503 assessed as reduction in bacterial cell growth incubated for 24 hrs by ELISA; format: functional
Escherichia coli [15] = test: Potency index, ratio of MIC of gatifloxacin to MIC of compound for antibacterial activity against Escherichia coli 1924 assessed as reduction in bacterial cell growth incubated for 24 hrs by ELISA; format: functional
Escherichia coli [16] = test: Potency index, ratio of MIC of moxifloxacin to MIC of compound for antibacterial activity against Escherichia coli 1924 assessed as reduction in bacterial cell growth incubated for 24 hrs by ELISA; format: functional

COc1cc(/C=C2\SC(=S)N(C(Cc3c[nH]c4ccccc34)C(=O)O)C2=O)ccc1OCc1ccc(Cl)cc1Cl (configuration not stated)
Ratio (Staphylococcus aureus [1]): 4 | MIC (Staphylococcus aureus [2]): 2 µg/mL (≈ 3.26 µM) | MIC (Pseudomonas aeruginosa): > 64 µg/mL | MIC (Staphylococcus aureus [3]): 2 µg/mL (≈ 3.26 µM) | MIC (Candida albicans): > 64 µg/mL | MIC (Staphylococcus aureus [4]): 2 µg/mL (≈ 3.26 µM) | Ratio (Staphylococcus aureus [5]): 4 | MIC (Staphylococcus aureus [6]): 2 µg/mL (≈ 3.26 µM) | Ratio (Staphylococcus aureus [7]): 64 | MIC (Streptococcus mutans): 2 µg/mL (≈ 3.26 µM) | MIC (Staphylococcus aureus [8]): 2 µg/mL (≈ 3.26 µM) | Ratio (Staphylococcus aureus [9]): 64 | MIC (Escherichia coli [10]): 2 µg/mL (≈ 3.26 µM) | MIC (Staphylococcus aureus [11]): 2 µg/mL (≈ 3.26 µM) | MIC (Staphylococcus aureus [12]): 2 µg/mL (≈ 3.26 µM) | pIC50 [13]: 6.15

O=C(O)C(Cc1c[nH]c2ccccc12)N1C(=O)/C(=C/c2cccc(OCc3ccc(Cl)cc3)c2)SC1=S (configuration not stated)
MIC (Staphylococcus aureus [2]): 4 µg/mL (≈ 7.29 µM) | MIC (Pseudomonas aeruginosa): > 64 µg/mL | Ratio (Staphylococcus aureus [14]): 2 | MIC (Staphylococcus aureus [3]): 2 µg/mL (≈ 3.64 µM) | MIC (Candida albicans): > 64 µg/mL | MIC (Staphylococcus aureus [4]): 2 µg/mL (≈ 3.64 µM) | MIC (Staphylococcus aureus [6]): 2 µg/mL (≈ 3.64 µM) | MIC (Streptococcus mutans): 2 µg/mL (≈ 3.64 µM) | MIC (Staphylococcus aureus [8]): 2 µg/mL (≈ 3.64 µM) | MIC (Escherichia coli [10]): 2 µg/mL (≈ 3.64 µM) | MIC (Staphylococcus aureus [11]): 4 µg/mL (≈ 7.29 µM) | MIC (Staphylococcus aureus [12]): 2 µg/mL (≈ 3.64 µM) | pIC50 [13]: 5.24

O=C(O)C(Cc1c[nH]c2ccccc12)N1C(=O)/C(=C/c2ccc3cc(OCc4ccc(Cl)cc4)ccc3c2)SC1=S (configuration not stated)
Ratio (Staphylococcus aureus [1]): 4 | MIC (Staphylococcus aureus [2]): 2 µg/mL (≈ 3.34 µM) | MIC (Pseudomonas aeruginosa): > 64 µg/mL | MIC (Candida albicans): > 64 µg/mL | MIC (Staphylococcus aureus [4]): 2 µg/mL (≈ 3.34 µM) | Ratio (Staphylococcus aureus [5]): 4 | MIC (Staphylococcus aureus [6]): 2 µg/mL (≈ 3.34 µM) | Ratio (Staphylococcus aureus [7]): 64 | MIC (Streptococcus mutans): 2 µg/mL (≈ 3.34 µM) | MIC (Staphylococcus aureus [8]): 2 µg/mL (≈ 3.34 µM) | Ratio (Staphylococcus aureus [9]): 64 | MIC (Escherichia coli [10]): 2 µg/mL (≈ 3.34 µM) | MIC (Staphylococcus aureus [11]): 4 µg/mL (≈ 6.68 µM) | pIC50 [13]: 6.14

O=C(O)C(Cc1c[nH]c2ccccc12)N1C(=O)/C(=C/c2ccc(OCc3ccc(Br)cc3)cc2)SC1=S (configuration not stated)
Ratio (Staphylococcus aureus [1]): 4 | MIC (Staphylococcus aureus [2]): 2 µg/mL (≈ 3.37 µM) | Ratio (Escherichia coli [15]): 2 | MIC (Pseudomonas aeruginosa): > 64 µg/mL | Ratio (Staphylococcus aureus [14]): 2 | Ratio (Escherichia coli [16]): 2 | MIC (Staphylococcus aureus [3]): 2 µg/mL (≈ 3.37 µM) | MIC (Candida albicans): > 64 µg/mL | MIC (Staphylococcus aureus [4]): 2 µg/mL (≈ 3.37 µM) | Ratio (Staphylococcus aureus [5]): 4 | MIC (Staphylococcus aureus [6]): 2 µg/mL (≈ 3.37 µM) | Ratio (Staphylococcus aureus [7]): 64 | MIC (Streptococcus mutans): 1 µg/mL (≈ 1.68 µM) | MIC (Staphylococcus aureus [8]): 1 µg/mL (≈ 1.68 µM) | Ratio (Staphylococcus aureus [9]): 64 | MIC (Escherichia coli [10]): 1 µg/mL (≈ 1.68 µM) | MIC (Staphylococcus aureus [11]): 2 µg/mL (≈ 3.37 µM) | MIC (Staphylococcus aureus [12]): 4 µg/mL (≈ 6.74 µM) | pIC50 [13]: 5.59
